# Published values collected from several papers.
# Compare with care: the assays were run in different laboratories.
# Target: Serine/threonine-protein kinase MARK1 (MARK1, Homo sapiens, UniProt Q9P0L2)
Structure (SMILES),observed,mode,technique,concentration,endpoint,value
C#Cc1cc(-c2cc(Nc3nc(N[C@@H](C)c4ccc(F)cn4)ncc3Cl)n[nH]2)ccc1C=O,enzyme activity,inhibitor,,0.2 µM,inhibition,8.26%
CO[C@@H]1[C@H](N(C)C(=O)c2ccccc2)C[C@H]2O[C@]1(C)n1c3ccccc3c3c4c(c5c6ccccc6n2c5c31)C(=O)NC4,enzyme activity,inhibitor,,1 µM,inhibition,96%
C1=C/COCc2cc(ccc2OCCN2CCCC2)Nc2nccc(n2)-c2cccc(c2)COC/1,binding,,,0.1 µM,remaining binding,100%
CCCCC(=O)Nc1ccc(-c2ccc3ncn(CCC)c(=O)c3c2)cn1,binding,,competition with immobilised ligand,0.5 µM,remaining binding,81%
C[C@H]1CC[C@H](n2c3cnccc3c3cnc(Nc4ccc5c(n4)CCN(C(=O)CO)C5)nc32)CC1,cell-free assay,,,1 µM,remaining signal,66%
COc1ccc2oc(-c3ccc4nc(N)oc4c3)c/c(=N\c3ccccc3NC(=O)CCN)c2c1,binding,,,1 µM,remaining binding,103%
Cc1ccc(NC(=O)c2ccnc(C(F)(F)F)c2)cc1-c1cc(OCCO)nc(N2CCOCC2)c1,binding,,,1 µM,remaining binding,100%
CC#CC(=O)N1CCC[C@H]1c1nc(-c2ccc(C(=O)Nc3ccccn3)cc2)c2c(N)nccn12,enzyme activity,inhibitor,,1 µM,inhibition,10%
